ChEMBL document CHEMBL1817570, “Unsymmetrical cyclotriazadisulfonamide (CADA) compounds as human CD4 receptor down-modulating agents” (J Med Chem, 2011)
Where a name gives a salt, the structure may show the parent alone.

Tested on: CHO
Assay: Downmodulation of human CD4 expressed in CHO cells transfected with CD4-YFP construct assessed as decrease in fluorescence intensity after 24 hrs by flow cytometry analysis
Format: functional, cell-based
Conditions: Cricetulus griseus
How it was run: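 CHO cells stably expressing human CD4 fused at its C-terminus to YFP, exposed to a range of concentrations for 24 h at 37 °C. Cells were washed, fixed in 1% formaldehyde and analysed at once by flow cytometry with 488 nm excitation, reading YFP in FL-1. YFP median fluorescence intensity was expressed as % of untreated control after subtracting the background of nontransfected cells. IC50 is the 50% CD4 down-modulation point, reported as mean ± SD of three independent experiments (two for some).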

Structure (SMILES)	IC50 (read-out: IC50) [nM]	IC50 (read-out: pIC50 (converted)) [nM]
C=C1CN(S(=O)(=O)c2ccc(C)cc2)CCCN(CC2CCCCC2)CCCN(S(=O)(=O)c2ccc(OC)cc2)C1	46	45.7
C=C1CN(S(=O)(=O)c2ccc(C)cc2)CCCN(CC2CCCCC2)CCCN(S(=O)(=O)c2cccc3cnccc23)C1	> 25000	22900
C=C1CN(S(=O)(=O)c2ccc(C)cc2)CCCN(CC2CCCCC2)CCCN(S(=O)(=O)c2ccc(C(C)(C)C)cc2)C1	780	776
C=C1CN(S(=O)(=O)c2ccccc2)CCCN(CC2CCCCC2)CCCN(S(=O)(=O)c2ccc(C)cc2)C1	430	437
C=C1CN(S(=O)(=O)c2ccc(C)cc2)CCCN(CC2CCCCC2)CCCN(S(=O)(=O)c2ccc3ccccc3c2)C1	180	178
C=C1CN(S(=O)(=O)c2ccc(C)cc2)CCCN(CC2CCCCC2)CCCN(S(=O)(=O)c2cccc3c(N(C)C)cccc23)C1	1060	1070
C=C1CN(S(=O)(=O)c2ccc(C)cc2)CCCN(CC2CCCCC2)CCCN(S(=O)(=O)c2ccc(C)cc2)C1	190	186
C=C1CN(S(=O)(=O)c2ccc(C)cc2)CCCN(Cc2ccccc2)CCCN(S(=O)(=O)c2cccc3c(N(C)C)cccc23)C1	5900	5890
C=C1CN(S(=O)(=O)c2ccc(C)cc2)CCCN(CC2CCCCC2)CCCN(S(=O)(=O)c2cccc3ccccc23)C1	940	933
C=C1CN(S(=O)(=O)c2ccc(OC)cc2)CCCN(CC2CCCCC2)CCCN(S(=O)(=O)c2cccc3c(N(C)C)cccc23)C1	730	724
C=C1CN(S(=O)(=O)c2ccc(C)cc2)CCCN(CC2CCCCC2)CCCN(S(=O)(=O)c2ccc(Cl)cc2)C1	360	363
C=C1CN(S(=O)(=O)c2ccc(C)cc2)CCCN(CC2CCCCC2)CCCN(S(=O)(=O)c2ccc([N+](=O)[O-])cc2)C1	760	759
C=C1CN(S(=O)(=O)c2ccc(C)cc2)CCCN(Cc2ccccc2)CCCN(S(=O)(=O)c2ccc(C)cc2)C1 [CYCLOTRIAZADISULFONAMIDE HYDROCHLORIDE]	560	562
C=C1CN(S(=O)(=O)c2ccc(C)cc2)CCCN(Cc2ccccc2)CCCN(S(=O)(=O)c2ccc(OC)cc2)C1	300	295
C=C1CN(S(=O)(=O)c2ccc(C)cc2)CCCN(CC2CCCCC2)CCCN(S(=O)(=O)c2ccccc2[N+](=O)[O-])C1	220	224
C=C1CN(S(=O)(=O)c2ccc(OC)cc2)CCCN(Cc2ccccc2)CCCN(S(=O)(=O)c2ccc(OC)cc2)C1	230	229
C=C1CNCCCN(CC2CCCCC2)CCCN(S(=O)(=O)c2ccc(C)cc2)C1	19000	18600
C=C1CN(S(=O)(=O)c2ccc(OC)cc2)CCCN(CC2CCCCC2)CCCN(S(=O)(=O)c2ccc(OC)cc2)C1	130	135
